Assay results published in ChEMBL document CHEMBL1140082, “Design, synthesis, and biological evaluation of potent c-Met inhibitors” (J Med Chem, 2008).
Values belong to the compound of their own block, whether it stands above or below them.

Columns and labels:
[1] = biological target: Hepatocyte growth factor receptor (Homo sapiens, UniProt P08581); experiment: Inhibition of cMet by HTRF assay
[2] = biological target: Vascular endothelial growth factor receptor 2 (Homo sapiens, UniProt P35968); experiment: Inhibition of phosphorylated KDR by HTRF assay
Method in brief: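 HTRF assay against KDR kinase with 10-point serial dilution. ATP at two-thirds of the experimentally determined Km (Eadie-Hofstee and Lineweaver-Burke). Ki derived from the IC50.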

[3] = system: A-431; experiment: Cytotoxicity against human A431 cells; type: functional, cell-based
[4] = biological target: Hepatocyte growth factor receptor c-Met (Mus musculus) (UniProt P16056); experiment: Inhibition of human recombinant HGF-mediated cMet phosphorylation in mouse CT26 cells
[5] = Inhibition of IGFR
[6] = biological target: Ribosomal protein S6 kinase beta-1 (Homo sapiens, UniProt P23443); experiment: Inhibition of P70S6
[7] = Clearance in iv dosed rat; type: ADME, organism-based; conditions: in vivo
[8] = biological target: Macrophage-stimulating protein receptor (Homo sapiens, UniProt Q04912); experiment: Inhibition of phosphorylated RON
[9] = biological target: T1, Tyrosine-protein kinase JAK3 (Homo sapiens, UniProt P52333); experiment: Inhibition of JAK3
T1 sequence (P52333 whole entry): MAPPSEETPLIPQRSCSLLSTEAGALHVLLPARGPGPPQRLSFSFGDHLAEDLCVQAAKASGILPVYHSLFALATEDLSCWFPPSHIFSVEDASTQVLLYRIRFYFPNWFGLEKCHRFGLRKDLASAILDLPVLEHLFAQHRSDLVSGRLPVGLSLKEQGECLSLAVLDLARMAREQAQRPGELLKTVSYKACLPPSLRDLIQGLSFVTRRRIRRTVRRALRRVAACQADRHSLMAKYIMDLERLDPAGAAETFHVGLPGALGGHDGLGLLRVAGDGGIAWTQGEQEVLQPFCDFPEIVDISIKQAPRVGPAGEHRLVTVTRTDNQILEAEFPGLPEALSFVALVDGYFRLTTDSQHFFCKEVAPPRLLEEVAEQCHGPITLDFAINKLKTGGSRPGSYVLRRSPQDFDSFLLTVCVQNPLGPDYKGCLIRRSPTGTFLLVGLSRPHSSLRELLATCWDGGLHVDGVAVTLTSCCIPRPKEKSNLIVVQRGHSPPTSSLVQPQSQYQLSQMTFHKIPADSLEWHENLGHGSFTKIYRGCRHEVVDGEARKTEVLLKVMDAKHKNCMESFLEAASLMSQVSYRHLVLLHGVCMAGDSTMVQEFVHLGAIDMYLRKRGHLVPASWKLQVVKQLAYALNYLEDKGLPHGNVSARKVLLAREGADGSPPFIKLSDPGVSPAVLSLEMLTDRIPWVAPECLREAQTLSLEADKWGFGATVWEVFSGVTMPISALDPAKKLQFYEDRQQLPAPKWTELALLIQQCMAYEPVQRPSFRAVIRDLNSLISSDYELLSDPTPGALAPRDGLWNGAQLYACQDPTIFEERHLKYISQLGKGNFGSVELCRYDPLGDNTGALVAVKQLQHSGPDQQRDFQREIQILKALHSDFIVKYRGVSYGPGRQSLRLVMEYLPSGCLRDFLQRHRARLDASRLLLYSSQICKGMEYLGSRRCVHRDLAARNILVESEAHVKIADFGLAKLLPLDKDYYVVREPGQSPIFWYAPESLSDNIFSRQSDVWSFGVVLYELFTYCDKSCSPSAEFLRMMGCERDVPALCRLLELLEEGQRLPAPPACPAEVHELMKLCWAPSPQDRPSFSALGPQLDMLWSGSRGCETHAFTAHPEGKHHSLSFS

[10] = biological target: Tyrosine-protein kinase ZAP-70 (Homo sapiens, UniProt P43403); experiment: Inhibition of ZAP70
[11] = biological target: Ribosomal protein S6 kinase alpha-5 (Homo sapiens, UniProt O75582); experiment: Inhibition of MSK1
[12] = Bioavailability in iv dosed rat; type: ADME, organism-based; conditions: in vivo
[13] = biological target: Angiopoietin-1 receptor (Homo sapiens, UniProt Q02763); experiment: Inhibition of Tie2 kinase
[14] = Inhibition of FGFRK
[15] = biological target: Tyrosine-protein kinase Lck (Homo sapiens, UniProt P06239); experiment: Inhibition of LCK
[16] = Half life in iv dosed rat; type: ADME, organism-based; conditions: in vivo
[17] = biological target: Vascular endothelial growth factor receptor 1 (Homo sapiens, UniProt P17948); experiment: Inhibition of Flt1 kinase
[18] = biological target: Cyclin-dependent kinase 5 (Homo sapiens, UniProt Q00535); experiment: Inhibition of CDK5
[19] = biological target: Serine/threonine-protein kinase pim-1 (Homo sapiens, UniProt P11309); experiment: Inhibition of PIM1 kinase
[20] = biological target: Tyrosine-protein kinase BTK (Homo sapiens, UniProt Q06187); experiment: Inhibition of BTK
[21] = biological target: Macrophage colony-stimulating factor 1 receptor (Homo sapiens, UniProt P07333); experiment: Inhibition of cFMS kinase
[22] = biological target: RAC-alpha serine/threonine-protein kinase (Homo sapiens, UniProt P31749); experiment: Inhibition of PKBalpha
[23] = biological target: Mitogen-activated protein kinase 3 (Homo sapiens, UniProt P27361); experiment: Inhibition of ERK1
[24] = biological target: Fibroblast growth factor receptor 2 (Homo sapiens, UniProt P21802); experiment: Inhibition of FGFRK2
[25] = biological target: Tyrosine-protein kinase JAK2 (Homo sapiens, UniProt O60674); experiment: Inhibition of JAK2
[26] = system: Mus musculus; experiment: Inhibition of human recombinant HGF-induced cMet phosphorylation in po or ip dosed BALB/c mouse liver after 2 hrs
[27] = biological target: T2, Aurora kinase A (Homo sapiens, UniProt O14965); experiment: Inhibition of Aurora2
T2 sequence (O14965 whole entry): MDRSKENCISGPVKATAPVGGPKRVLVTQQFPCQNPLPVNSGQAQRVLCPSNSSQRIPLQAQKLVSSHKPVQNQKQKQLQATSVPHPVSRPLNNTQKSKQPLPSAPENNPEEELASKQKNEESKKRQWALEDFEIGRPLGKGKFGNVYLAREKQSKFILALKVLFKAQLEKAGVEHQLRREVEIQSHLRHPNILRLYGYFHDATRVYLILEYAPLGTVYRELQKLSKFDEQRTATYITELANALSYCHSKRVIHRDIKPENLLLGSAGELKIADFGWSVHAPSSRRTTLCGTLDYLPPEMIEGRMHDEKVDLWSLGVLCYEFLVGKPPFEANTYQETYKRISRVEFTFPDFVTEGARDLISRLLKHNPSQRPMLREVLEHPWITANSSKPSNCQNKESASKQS

[28] = biological target: Mitogen-activated protein kinase 9 (Homo sapiens, UniProt P45984); experiment: Inhibition of JNK2
[29] = biological target: Serine/threonine-protein kinase pim-2 (Homo sapiens, UniProt Q9P1W9); experiment: Inhibition of PIM2 kinase
[30] = biological target: cAMP-dependent protein kinase catalytic subunit alpha (Homo sapiens, UniProt P17612); experiment: Inhibition of PKAalpha
[31] = Volume of distribution in iv dosed rat; type: ADME, organism-based; conditions: in vivo
[32] = biological target: Vascular endothelial growth factor receptor 3 (Homo sapiens, UniProt P35916); experiment: Inhibition of Flt4 kinase
[33] = Inhibition of P38 kinase

Ki [1]: 0.0092 µM
Structure (SMILES): COc1cc2c(Oc3ccc(-c4cnc(Cc5ccccc5)n(C)c4=O)cc3F)ccnc2cc1OCCCN1CCN(C)CC1

Ki [1]: 0.201 µM | Ki [2]: 0.056 µM
Structure (SMILES): COc1cc2nccc(Oc3ccc(-c4ccc(Cc5ccccc5)nn4)cc3F)c2cc1OC

Structure (SMILES): COc1cc2nccc(Oc3ccc(NC(=S)NC(=O)Cc4ccccc4)cc3F)c2cc1OC
IC50 [3]: 0.0087 µM

IC50 [4]: 0.196 µM | Ki [1]: 0.017 µM | Ki [5]: 0.86 µM | Ki [2]: > 3 µM
Structure (SMILES): COc1cc2c(Oc3ccc(-c4cnc(Cc5ccc(F)cc5)n(C)c4=O)cc3F)ccnc2cc1OCCCN1CCOCC1

Ki [5]: 0.07 µM | Ki [2]: 0.382 µM
Structure (SMILES): COc1cc2nccc(Oc3ccc(-c4cnc(Nc5ccc(F)cc5)n(C)c4=O)cc3F)c2cc1OC

IC50 [6]: 10 µM | clearance [7]: 9.33 mL/min/kg | Ki [8]: 0.195 µM | IC50 [9]: > 8.3 µM | IC50 [10]: > 5.4 µM | IC50 [11]: > 100 µM | bioavailability [12]: 100% | IC50 [13]: 0.285 µM | IC50 [14]: > 1 µM | IC50 [15]: 0.008 µM | half-life [16]: 2.4 h | IC50 [17]: > 1 µM | IC50 [18]: > 100 µM | IC50 [19]: > 30 µM | IC50 [20]: 0.019 µM | IC50 [21]: 0.037 µM | IC50 [22]: > 100 µM | IC50 [23]: > 100 µM | IC50 [24]: > 1 µM | IC50 [25]: > 25 µM | Ki [1]: 0.0089 µM | IC50 [27]: 0.116 µM | Ki [5]: 1.45 µM | IC50 [28]: > 100 µM | Ki [2]: 0.422 µM | IC50 [29]: > 25 µM | IC50 [30]: > 100 µM | Vd [31]: 3.4 L/kg | IC50 [32]: 0.12 µM | IC50 [33]: > 25 µM
Structure (SMILES): COc1cc2c(Oc3ccc(-c4cnc(Cc5ccccc5)n(C)c4=O)cc3F)ccnc2cc1OCCCN1CCOCC1
ED90 [26]: 100 mg/kg
